According to ChEMBL document CHEMBL1125138, “1,3-Dialkyl-3-acyltriazenes, a novel class of antineoplastic alkylating agents” (J Med Chem, 1990):

How the values were obtained:
A 172 = test: Evaluated for the inhibitory concentration required to cause growth inhibition of A172Mer- cell line of central nervous system (CNS) using the MTT Cytotoxicity Assay; format: functional, cell-based; settings: Homo sapiens
In short: (§1)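 MTT microculture tetrazolium growth assay on human cell lines and normal fibroblasts. Cells seeded at 1000 cells/well, with compound added 24 h after plating. Cultures then incubated a further 6 days at 37 °C before MTT read-out of growth versus untreated cells.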

NCI-H125 = test: Evaluated for the inhibitory concentration required to cause growth inhibition of H125 cell line of lung using the Microculture Tetrazolium (MTT) Cytotoxicity Assay; format: functional, cell-based; settings: Homo sapiens; in short: as §1
NCI/ADR-RES = test: Evaluated for the inhibitory concentration required to cause growth inhibition of MCF-7ADR breast cell line using the MTT Cytotoxicity Assay; format: functional, cell-based; settings: Homo sapiens; in short: as §1
[1] = Evaluated for the antineoplastic activity against M5 sarcoma tumor xenograft in nude mice after administering Intra peritoneally at 4-day interval at a dose of 7.5 mg/kg; format: functional, Mus musculus
In short: (§2)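 M5 sarcoma-bearing mice given four intraperitoneal injections at 4-day intervals. Activity reported as % T/C per dose. Performed under the NCI Developmental Therapeutics Program.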

[2] = Evaluated for the antineoplastic activity against amelanotic melanoma tumor xenograft in nude mice after injecting intraperitoneally at a dose of 120 mg/kg; format: functional, Mus musculus; settings: route intraperitoneal
U-251 = test: Evaluated for the inhibitory concentration required to cause growth inhibition of U251 cell line of central nervous system (CNS) using the MTT Cytotoxicity Assay; format: functional, cell-based; settings: Homo sapiens
In short: (§3)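 MTT cell-growth assay in human cell lines: cells harvested and seeded at 1000 cells/well in 96-well plates. Compound added after 24 h, then cultures incubated a further 6 days at 37 °C. Growth measured with and without agent.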

DOD-1 = test: Evaluated for the inhibitory concentration required to cause growth inhibition of DOD-1 breast cell line using the MTT Cytotoxicity Assay; format: functional, cell-based; settings: Homo sapiens; in short: as §1
A673 = test: Evaluated for the inhibitory concentration required to cause growth inhibition of A673Mer+ sarcoma cell line using the MTT Cytotoxicity Assay; format: functional, cell-based; settings: Homo sapiens; in short: as §1
NCI-H358 = test: Evaluated for the inhibitory concentration required to cause growth inhibition of H358M cell line of lung using the Microculture Tetrazolium (MTT) Cytotoxicity Assay; format: functional, cell-based; settings: Homo sapiens; in short: as §1
CCD 19Lu = test: Evaluated for the inhibitory concentration required to cause growth inhibition of CCD-19Lu fibroblasts cell line using the MTT Cytotoxicity Assay; format: functional, cell-based; settings: Homo sapiens; in short: as §1
WiDr = test: Evaluated for the inhibitory concentration required to cause growth inhibition of WiDR colon cell line using the MTT Cytotoxicity Assay; format: functional, cell-based; settings: Homo sapiens; in short: as §3
[3] = Evaluated for the antineoplastic activity against M5 sarcoma tumor xenograft in nude mice after administering Intra peritoneally at 4-day interval at a dose of 60 mg/kg; format: functional, Mus musculus; in short: as §2
TE-671 = test: Evaluated for the inhibitory concentration required to cause growth inhibition of TE-671 cell line of central nervous system (CNS)using the MTT Cytotoxicity Assay; format: functional, cell-based; settings: Homo sapiens; in short: as §1
RPMI-7951 = test: Evaluated for the inhibitory concentration required to cause growth inhibition of RPMI7951 melanoma cell line using the MTT Cytotoxicity Assay; format: functional, cell-based; settings: Homo sapiens; in short: as §1
NCI-H522 (Homo sapiens) = test: Evaluated for the inhibitory concentration required to cause growth inhibition of H522 cell line of lung using the Microculture Tetrazolium (MTT) Cytotoxicity Assay
L1210 [4] = test: Evaluated for the antineoplastic activity against L1210 leukemia tumor […] after administering intra peritoneally at a dose of 15 mg/kg; format: functional, Mus musculus
Malme-3M = test: Evaluated for the inhibitory concentration required to cause growth inhibition of MALME-3M melanoma cell line using the MTT Cytotoxicity Assay; format: functional, cell-based; settings: Homo sapiens; in short: as §1
NCI-H322M = test: Evaluated for the inhibitory concentration required to cause growth inhibition of H322M cell line of lung using the Microculture Tetrazolium (MTT) Cytotoxicity Assay; format: functional, cell-based; settings: Homo sapiens; in short: as §1
A704 = test: Evaluated for the inhibitory concentration required to cause growth inhibition of A704Rem- renal cell line using the MTT Cytotoxicity Assay; format: functional, cell-based; settings: Homo sapiens; in short: as §1
OVCAR-4 = test: Evaluated for the inhibitory concentration required to cause growth inhibition of OVCAR-4 ovarian cell line using the MTT Cytotoxicity Assay; format: functional, cell-based; settings: Homo sapiens; in short: as §1
SK-MEL-5 = test: Evaluated for the inhibitory concentration required to cause growth inhibition of SK-MEL-5 melanoma cell line using the MTT Cytotoxicity Assay; format: functional, cell-based; settings: Homo sapiens; in short: as §1
[5] = Evaluated for the antineoplastic activity against amelanotic melanoma tumor xenograft in nude mice after injecting intraperitoneally at a dose of 60 mg/kg; format: functional, Mus musculus; settings: route intraperitoneal
[6] = Evaluated for the antineoplastic activity against M5 sarcoma tumor xenograft in nude mice after administering Intra peritoneally at 4-day interval at a dose of 15 mg/kg; format: functional, Mus musculus; in short: as §2
LOX IMVI = test: Evaluated for the inhibitory concentration required to cause growth inhibition of LOX melanoma cell line using the MTT Cytotoxicity Assay; format: functional, cell-based; settings: Homo sapiens; in short: as §1
[7] = Evaluated for the antineoplastic activity against M5 sarcoma tumor xenograft in nude mice after administering Intra peritoneally at 4-day interval at a dose of 30 mg/kg; format: functional, Mus musculus; in short: as §2
NCI-H23 = test: Evaluated for the inhibitory concentration required to cause growth inhibition of H23 cell line of lung using the Microculture Tetrazolium (MTT) Cytotoxicity Assay; format: functional, cell-based; settings: Homo sapiens; in short: as §1
MCF7 = test: Evaluated for the inhibitory concentration required to cause growth inhibition of MCF-7 breast cell line using the MTT Cytotoxicity Assay; format: functional, cell-based; settings: Homo sapiens; in short: as §1
A549 = test: Evaluated for the inhibitory concentration required to cause growth inhibition of A549Rem- cell line of lung using the MTT Cytotoxicity Assay; format: functional, cell-based; settings: Homo sapiens; in short: as §1
A-427 = test: Evaluated for the inhibitory concentration required to cause growth inhibition of A427Mer- cell line of lung using the MTT Cytotoxicity Assay; format: functional, cell-based; settings: Homo sapiens; in short: as §1
L1210 [8] = test: Evaluated for the antineoplastic activity against L1210 leukemia tumor […] after administering intra peritoneally at a dose of 30 mg/kg; format: functional, Mus musculus
In short: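 Mice bearing L1210 leukemia dosed intraperitoneally once daily for 5 successive days (five injections). Activity reported as % T/C at each dose. Performed under the NCI Developmental Therapeutics Program.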

A498 = test: Evaluated for the inhibitory concentration required to cause growth inhibition of A498Rem- renal cell line using the MTT Cytotoxicity Assay; format: functional, cell-based; settings: Homo sapiens; in short: as §1
[9] = Evaluated for the antineoplastic activity against amelanotic melanoma tumor xenograft in nude mice after injecting intraperitoneally at a dose of 30 mg/kg; format: functional, Mus musculus; settings: route intraperitoneal
[10] = tested on: MAR BEL fibroblasts cell line; test: Evaluated for the inhibitory concentration required to cause growth inhibition of MAR BEL fibroblasts cell line using the MTT Cytotoxicity Assay; format: functional, cell-based; settings: Homo sapiens; in short: as §1
HOS-TE85 = test: Evaluated for the inhibitory concentration required to cause growth inhibition of TE85Mer+ sarcoma cell line using the MTT Cytotoxicity Assay; format: functional, cell-based; settings: Homo sapiens; in short: as §1
OVCAR-3 = test: Evaluated for the inhibitory concentration required to cause growth inhibition of OVCAR-3 ovarian cell line using the MTT Cytotoxicity Assay; format: functional, cell-based; settings: Homo sapiens; in short: as §1
NCI-H460 = test: Evaluated for the inhibitory concentration required to cause growth inhibition of H460 cell line of lung using the Microculture Tetrazolium (MTT) Cytotoxicity Assay; format: functional, cell-based; settings: Homo sapiens; in short: as §1
P388 [11] = test: Evaluated in vivo for antineoplastic activity against P388 murine leukemia tumor […] after administering intra peritoneal injection at a dose of 13.12 mg/kg; format: functional, Mus musculus
In short: (§4)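 P388 leukemia-bearing mice, run through the NCI Developmental Therapeutics Program. Compound given ip once daily on 5 consecutive days. Activity read out as % T/C.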

P388 [12] = test: Evaluated in vivo for antineoplastic activity against P388 murine leukemia tumor […] after administering intra peritoneal injection at a dose of 52.5 mg/kg; format: functional, Mus musculus; in short: as §4
P388 [13] = test: Evaluated in vivo for antineoplastic activity against P388 murine leukemia tumor […] after administering intra peritoneal injection at a dose of 26.25 mg/kg; format: functional, Mus musculus; in short: as §4
P388 [14] = test: Evaluated in vivo for antineoplastic activity against P388 murine leukemia tumor […] after administering intra peritoneal injection on each of 5 consecutive days at a dose of 30.0 mg/kg; format: functional, Mus musculus; in short: as §4

| Compound | IC50 (A 172) [µM] | IC50 (NCI-H125) [µM] | IC50 (NCI/ADR-RES) [µM] | IC50 (U-251) [µM] | IC50 (DOD-1) [µM] | IC50 (A673) [µM] | IC50 (NCI-H358) [µM] | IC50 (CCD 19Lu) [µM] | IC50 (WiDr) [µM] | IC50 (TE-671) [µM] | IC50 (RPMI-7951) [µM] | IC50 (NCI-H522 (Homo sapiens)) [µM] | IC50 (Malme-3M) [µM] | IC50 (NCI-H322M) [µM] | IC50 (A704) [µM] | IC50 (OVCAR-4) [µM] | IC50 (SK-MEL-5) [µM] | IC50 (LOX IMVI) [µM] | IC50 (NCI-H23) [µM] | IC50 (MCF7) [µM] | further results |
| --- | --- | --- | --- | --- | --- | --- | --- | --- | --- | --- | --- | --- | --- | --- | --- | --- | --- | --- | --- | --- | --- |
| CCOC(=O)N(C)/N=N\C | 20 | 44 | 34 | 28 | 44 | 75 | 80 | 62 | 45 | 48 | 35 | 18 | 22 | 42 | 55 | 40 | 20 | 22 | 20 | 27 | T/C [1]: 131%; T/C [2]: 191%; T/C [3]: 168%; T/C (L1210 [4]): 133%; T/C [5]: 147%; T/C [6]: 140%; T/C [7]: 158%; IC50 (A549): 45 µM; IC50 (A-427): 7 µM; T/C (L1210 [8]): 142%; IC50 (A498): 35 µM; T/C [9]: 132%; IC50 [10]: 75 µM; IC50 (HOS-TE85): 37 µM; IC50 (OVCAR-3): 60 µM; IC50 (NCI-H460): 65 µM |
| CC(=O)N(C)/N=N\CCCl | 20 | 42 | 24 | 18 | 26 | 35 | 60 | 60 | 15 | 50 | 17 | 18 | 25 | 32 | 26 | 18 | 15 | 8 | 20 | 15 | T/C (P388 [11]): 157%; T/C (P388 [12]): 257%; IC50 (A549): 26 µM; IC50 (A-427): 12 µM; IC50 (A498): 18 µM; T/C (P388 [13]): 217%; IC50 [10]: 44 µM; IC50 (HOS-TE85): 18 µM; IC50 (OVCAR-3): 25 µM; IC50 (NCI-H460): 60 µM |
| CCOC(=O)N(C)/N=N\CCCl | 18 | 30 | 17 | 8 | 20 | 20 | 50 | 45 | 13 | 34 | 13 | 10 | 15 | 14 | 18 | 26 | 10 | 2.4 | 16 | 16 | T/C (P388 [14]): 175%; IC50 (A549): 14 µM; IC50 (A-427): 11 µM; IC50 (A498): 16 µM; IC50 [10]: 46 µM; IC50 (HOS-TE85): 26 µM; IC50 (OVCAR-3): 26 µM; IC50 (NCI-H460): 50 µM |
